In ChEMBL document CHEMBL5705890, “Antitumor activity of an allosteric inhibitor of centromere-associated protein-E” (Proc Natl Acad Sci U S A, 2010):

How the values were obtained:
[1] = tested on: HT-29; assay: Anticancer activity against human HT-29 cells assessed as cell doubling measured for 72 hrs by DAPI staining based analysis; assay type: functional
[2] = tested on: HCC70; assay: Anticancer activity against human HCC70 cells assessed as cell doubling measured for 72 hrs by DAPI staining based analysis; assay type: functional
[3] = tested on: SNB-75; assay: Anticancer activity against human SNB-75 cells assessed as cell doubling measured for 72 hrs by DAPI staining based analysis; assay type: functional
[4] = tested on: SNU-5; assay: Anticancer activity against human SNU-5 cells assessed as cell growth inhibition measured after 72 hrs by DAPI staining based analysis; assay type: functional
[5] = tested on: T84; assay: Anticancer activity against human T84 cells assessed as cell growth inhibition measured after 72 hrs by DAPI staining based analysis; assay type: functional
[6] = tested on: CAKI-2; assay: Anticancer activity against human CAKI-2 cells assessed as cell growth inhibition measured after 72 hrs by DAPI staining based analysis; assay type: functional
Summary of the method: (§1)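 Cells were seeded, and DNA content at 24 h after seeding (T0) was read by imaging of fixed, DAPI-stained cells. Cells were then exposed to a range of drug concentrations for a further 72 h (T72) and DNA content was read again. T72 values were normalized to T0, and GI50 was taken from curve fits as the concentration giving 50% growth inhibition relative to T0 and Ymax.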

[7] = tested on: HCT-116; assay: Antitumor activity against human HCT-116 cells in xenograft model assessed as difference between median time to endpoint time of treated versus control group at 125 mg/kg; assay type: functional
[8] = tested on: SR; assay: Anticancer activity against human SR cells assessed as cell growth inhibition measured after 72 hrs by DAPI staining based analysis; assay type: functional
[9] = tested on: NCI-H596; assay: Anticancer activity against human NCI-H596 cells assessed as cell growth inhibition measured after 72 hrs by DAPI staining based analysis; assay type: functional
[10] = tested on: G-401; assay: Anticancer activity against human G-401 cells assessed as cell doubling measured for 72 hrs by DAPI staining based analysis; assay type: functional
[11] = tested on: RPMI-8226; assay: Anticancer activity against human RPMI-8226 cells assessed as cell growth inhibition measured after 72 hrs by DAPI staining based analysis; assay type: functional
[12] = tested on: SK-MEL-28; assay: Anticancer activity against human SK-MEL-28 cells assessed as cell growth inhibition measured after 72 hrs by DAPI staining based analysis; assay type: functional
[13] = tested on: SW1990; assay: Anticancer activity against human SW1990 cells assessed as cell doubling measured for 72 hrs by DAPI staining based analysis; assay type: functional
[14] = tested on: MDA-MB-435; assay: Anticancer activity against human MDA-MB-435 cells assessed as cell growth inhibition measured after 72 hrs by DAPI staining based analysis; assay type: functional
[15] = tested on: HOP-62; assay: Anticancer activity against human HOP-62 cells assessed as cell growth inhibition measured after 72 hrs by DAPI staining based analysis; assay type: functional
[16] = tested on: MCF-10A; assay: Anticancer activity against human MCF-10A cells assessed as cell doubling measured for 72 hrs by DAPI staining based analysis; assay type: functional
[17] = tested on: SK-OV-3; assay: Antitumor activity against human SK-OV-3 cells in xenograft model assessed as difference between median time to endpoint time of treated versus control group at 62.5 mg/kg; assay type: functional
[18] = tested on: COLO 320DM; assay: Anticancer activity against human COLO 320DM cells assessed as cell doubling measured for 72 hrs by DAPI staining based analysis; assay type: functional
[19] = tested on: RPMI-2650; assay: Anticancer activity against human RPMI-2650 cells assessed as cell growth inhibition measured after 72 hrs by DAPI staining based analysis; assay type: functional
[20] = Anticancer activity against human MV-522 cells assessed as cell growth inhibition measured after 72 hrs by DAPI staining based analysis; assay type: functional; settings: MV522
[21] = tested on: BT-474; assay: Anticancer activity against human BT-474 cells assessed as cell growth inhibition measured after 72 hrs by DAPI staining based analysis; assay type: functional; summary of the method: as §1
[22] = tested on: Malme-3M; assay: Anticancer activity against human Malme-3M cells assessed as cell growth inhibition measured after 72 hrs by DAPI staining based analysis; assay type: functional
[23] = tested on: A 172; assay: Anticancer activity against human A-172 cells assessed as cell growth inhibition measured after 72 hrs by DAPI staining based analysis; assay type: functional
Summary of the method: (§2)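 Cells were seeded and, after 24 h, DNA content was read as T0. Cells were then exposed to varying drug concentrations for a further 72 h (T72). Fixed cells were DAPI-stained and DNA content measured by automated imaging. T72 values were normalized to T0. GI50 is the concentration giving 50% growth inhibition between T0 and Ymax, obtained by curve fitting.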

[24] = tested on: MIA PaCa-2; assay: Anticancer activity against human MIA PaCa-2 cells assessed as cell growth inhibition measured after 72 hrs by DAPI staining based analysis; assay type: functional
[25] = Anticancer activity against human C32TG cells assessed as cell doubling measured for 72 hrs by DAPI staining based analysis; assay type: functional
[26] = tested on: COLO-320-HSR; assay: Anticancer activity against human COLO 320HSR cells assessed as cell doubling measured for 72 hrs by DAPI staining based analysis; assay type: functional
[27] = tested on: NCI-H1299; assay: Anticancer activity against human NCI-H1299 cells assessed as cell growth inhibition measured after 72 hrs by DAPI staining based analysis; assay type: functional
[28] = tested on: SN12C; assay: Anticancer activity against human SN12C cells assessed as cell doubling measured for 72 hrs by DAPI staining based analysis; assay type: functional
[29] = tested on: THP-1; assay: Anticancer activity against human THP-1 cells assessed as cell growth inhibition measured after 72 hrs by DAPI staining based analysis; assay type: functional
[30] = tested on: MDA-MB-468; assay: Anticancer activity against human MDA-MB-468 cells assessed as cell growth inhibition measured after 72 hrs by DAPI staining based analysis; assay type: functional
[31] = tested on: A2780; assay: Anticancer activity against human A2780 cells assessed as cell growth inhibition measured after 72 hrs by DAPI staining based analysis; assay type: functional; summary of the method: as §2
[32] = tested on: SCC-15; assay: Anticancer activity against human SCC-15 cells assessed as cell doubling measured for 72 hrs by DAPI staining based analysis; assay type: functional
[33] = target: Centromere-associated protein E (Homo sapiens, UniProt Q02224, I182L/K184T); assay: Binding affinity to human CENP-E I182L/K184T mutant assessed as inhibition constant
[34] = tested on: DoTc2-4510; assay: Anticancer activity against human DoTc2-4510 cells assessed as cell doubling measured for 72 hrs by DAPI staining based analysis; assay type: functional
[35] = tested on: HCT-116; assay: Anticancer activity against human HCT-116 cells assessed as cell growth inhibition measured after 72 hrs by DAPI staining based analysis; assay type: functional
[36] = tested on: NCI-H2170; assay: Anticancer activity against human NCI-H2170 cells assessed as cell growth inhibition measured after 72 hrs by DAPI staining based analysis; assay type: functional
[37] = target: Centromere-associated protein E (Homo sapiens, UniProt Q02224); assay: Uncompetitive binding affinity to microtubule-stimulated ATPase activity of C-terminal 6-his-tagged CENP-E (2 to 340 residues)(unknown origin) expressed in Escherichia coli BL21(DE3) assessed as apparent inhibition constant; settings: read-out: Ki(app)
Summary of the method: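 CENP-E motor domain (residues 2–340, C-terminal 6-his, from E. coli BL21(DE3)) run in MT-stimulated ATPase with 500 μM ATP, 5 μM paclitaxel-stabilized MT, 1 nM enzyme in PEM25 buffer, pH 6.8. Apparent Ki taken from the concentration-response curves with explicit correction for enzyme concentration.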

[38] = Anticancer activity against human NCI-H322T cells assessed as cell doubling measured for 72 hrs by DAPI staining based analysis; assay type: functional

Centromere-associated protein E (Homo sapiens, UniProt Q02224), sequence (Q02224 whole entry, the tested form may be a part): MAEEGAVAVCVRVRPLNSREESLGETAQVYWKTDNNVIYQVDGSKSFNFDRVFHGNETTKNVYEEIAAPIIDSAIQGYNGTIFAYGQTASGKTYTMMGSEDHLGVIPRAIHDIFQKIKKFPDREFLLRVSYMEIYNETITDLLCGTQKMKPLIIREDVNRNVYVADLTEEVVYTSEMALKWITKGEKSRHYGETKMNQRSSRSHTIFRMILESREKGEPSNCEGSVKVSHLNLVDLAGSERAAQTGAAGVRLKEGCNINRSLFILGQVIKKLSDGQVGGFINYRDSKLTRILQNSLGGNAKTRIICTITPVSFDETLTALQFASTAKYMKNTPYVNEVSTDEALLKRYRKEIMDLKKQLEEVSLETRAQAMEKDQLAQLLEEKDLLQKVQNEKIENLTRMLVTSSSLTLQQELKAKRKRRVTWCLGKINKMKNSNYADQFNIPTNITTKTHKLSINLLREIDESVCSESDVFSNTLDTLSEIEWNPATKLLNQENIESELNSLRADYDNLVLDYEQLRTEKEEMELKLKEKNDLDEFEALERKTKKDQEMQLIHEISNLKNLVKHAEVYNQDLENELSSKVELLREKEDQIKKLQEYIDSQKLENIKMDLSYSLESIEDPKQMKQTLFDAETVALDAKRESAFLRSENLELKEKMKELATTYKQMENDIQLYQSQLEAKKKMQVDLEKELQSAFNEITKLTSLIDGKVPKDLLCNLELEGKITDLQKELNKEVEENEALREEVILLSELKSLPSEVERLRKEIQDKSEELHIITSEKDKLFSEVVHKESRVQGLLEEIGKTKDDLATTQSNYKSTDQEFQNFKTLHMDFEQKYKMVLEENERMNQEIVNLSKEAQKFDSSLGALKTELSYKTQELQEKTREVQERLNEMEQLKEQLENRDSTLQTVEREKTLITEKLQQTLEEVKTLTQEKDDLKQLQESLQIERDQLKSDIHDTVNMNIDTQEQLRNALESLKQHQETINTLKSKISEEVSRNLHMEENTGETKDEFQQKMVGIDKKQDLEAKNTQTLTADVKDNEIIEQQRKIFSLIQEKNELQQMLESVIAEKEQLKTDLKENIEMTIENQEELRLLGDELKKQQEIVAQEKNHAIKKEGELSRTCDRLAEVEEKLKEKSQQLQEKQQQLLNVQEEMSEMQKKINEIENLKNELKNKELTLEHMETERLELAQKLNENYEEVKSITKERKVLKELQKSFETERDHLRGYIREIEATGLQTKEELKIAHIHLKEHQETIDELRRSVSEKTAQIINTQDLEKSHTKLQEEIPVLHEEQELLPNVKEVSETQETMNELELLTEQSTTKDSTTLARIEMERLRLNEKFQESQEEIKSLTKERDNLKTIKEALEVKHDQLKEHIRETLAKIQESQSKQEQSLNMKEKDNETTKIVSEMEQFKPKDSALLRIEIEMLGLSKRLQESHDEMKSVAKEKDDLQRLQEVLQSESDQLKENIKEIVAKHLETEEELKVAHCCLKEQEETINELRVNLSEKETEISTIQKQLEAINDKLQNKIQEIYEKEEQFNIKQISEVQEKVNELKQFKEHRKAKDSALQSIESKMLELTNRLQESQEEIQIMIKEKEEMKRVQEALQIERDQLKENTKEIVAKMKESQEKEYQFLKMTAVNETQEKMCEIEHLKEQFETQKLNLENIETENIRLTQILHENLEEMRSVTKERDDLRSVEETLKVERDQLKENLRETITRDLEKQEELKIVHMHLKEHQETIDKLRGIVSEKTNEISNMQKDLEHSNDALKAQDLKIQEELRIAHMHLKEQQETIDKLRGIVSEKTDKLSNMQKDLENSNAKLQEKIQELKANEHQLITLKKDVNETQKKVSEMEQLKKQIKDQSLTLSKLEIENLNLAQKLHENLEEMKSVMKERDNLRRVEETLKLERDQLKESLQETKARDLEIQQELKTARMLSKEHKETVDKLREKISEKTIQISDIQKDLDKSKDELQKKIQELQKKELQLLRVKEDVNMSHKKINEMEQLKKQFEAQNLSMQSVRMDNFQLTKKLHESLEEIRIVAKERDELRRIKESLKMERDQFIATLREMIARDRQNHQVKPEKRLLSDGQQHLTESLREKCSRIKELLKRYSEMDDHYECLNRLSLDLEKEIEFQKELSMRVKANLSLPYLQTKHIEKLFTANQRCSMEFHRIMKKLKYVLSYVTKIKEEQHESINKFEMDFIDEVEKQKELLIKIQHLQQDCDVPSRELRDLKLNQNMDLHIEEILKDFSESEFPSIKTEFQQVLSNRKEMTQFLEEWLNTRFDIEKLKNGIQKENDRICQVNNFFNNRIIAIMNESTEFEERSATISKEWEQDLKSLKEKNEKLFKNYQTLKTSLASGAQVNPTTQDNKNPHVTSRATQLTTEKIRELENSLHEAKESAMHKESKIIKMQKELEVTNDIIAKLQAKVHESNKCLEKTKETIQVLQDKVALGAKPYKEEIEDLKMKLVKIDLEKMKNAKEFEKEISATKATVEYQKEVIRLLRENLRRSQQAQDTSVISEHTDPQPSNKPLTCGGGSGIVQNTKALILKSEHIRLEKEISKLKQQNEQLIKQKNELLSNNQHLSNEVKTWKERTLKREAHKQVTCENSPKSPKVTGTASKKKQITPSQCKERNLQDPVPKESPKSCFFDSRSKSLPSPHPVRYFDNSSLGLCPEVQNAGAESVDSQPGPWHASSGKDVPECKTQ
Centromere-associated protein E (Homo sapiens, UniProt Q02224, I182L/K184T), sequence (Q02224 whole entry I182L/K184T): as the sequence (Q02224 whole entry, the tested form may be a part) above, with I182L, K184T counted along it

- GI50 [4]: 88 nM
- GI50 [9]: 5.02 µM
- GI50 [11]: 27 nM
- GI50 [12]: 31 nM
- GI50 [14]: 30 nM
- GI50 [21]: 110 nM
- GI50 [24]: 23 nM
- GI50 [27]: 52 nM
- GI50 [29]: 12 nM
- GI50 [30]: 25 nM
- GI50 [31]: 13 nM
- Ki [33]: 18 nM
- GI50 [35]: 31 nM
- GI50 [36]: 25 nM
- Ki [37]: 3.2 nM
SMILES: CC(C)Oc1ccc(C(=O)N[C@H](CNC(=O)CN(C)C)Cc2ccc(-c3cn4cccc([C@H](C)O)c4n3)cc2)cc1Cl [GSK-923295A]
- Activity [1]: 4.33
- Activity [2]: 1.35
- Activity [3]: 1.37
- GI50 [5]: 75 nM
- GI50 [6]: 25 nM
- Time [7]: 10.4 days
- GI50 [8]: 29 nM
- Activity [10]: 4.28
- Activity [13]: 1.88
- GI50 [15]: 20 nM
- Activity [16]: 3.87
- Time [17]: 71.6 days
- Activity [18]: 3.85
- GI50 [19]: 36 nM
- GI50 [20]: 48 nM
- GI50 [22]: 51 nM
- GI50 [23]: 27 nM
- Activity [25]: 1.21
- Activity [26]: 3.25
- Activity [28]: 2.47
- Activity [32]: 2.38
- Activity [34]: 2.17
- Activity [38]: 2.27
